Measurements published in ChEMBL document CHEMBL4130550, “Antiproliferative Dimeric Aporphinoid Alkaloids from the Roots of Thalictrum cultratum” (J Nat Prod, 2017).

Legend:
HL-60 [1] = experiment: Antiproliferative activity against human HL60 cells after 72 hrs by tryphan blue staining based hematocytometric method; type: functional, cell-based; details: HL-60, 72 h
Method in brief: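 HL-60 (ATCC) in RPMI-1640 with 10% heat-inactivated FBS, 1 mM glutamine and penicillin/streptomycin, 37 °C, 5% CO2. Cells at 4.5 × 10^4 cells/mL are exposed to a concentration gradient (DMSO stock diluted in absolute EtOH) for 72 h. Trypan blue is added and total cells are counted on a hematocytometer. IC50 is the mean of three parallel experiments. Negative reference is 0.1% DMSO.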

PC-3 [2] = experiment: Antiproliferative activity against human PC3 cells by MTT assay; type: functional, cell-based
Method in brief: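 PC-3 (ATCC) in supplemented RPMI-1640 with 10% FBS at 37 °C, 5% CO2. Log-phase cells get graded concentrations in triplicate. MTT (5 mg/mL solution) is added for a further 4 h, then dissolved in DMSO and read at 490 nm. IC50 is from the average of three parallel experiments. Negative reference is 0.1% DMSO.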

HL-60 [3] = experiment: Potency index, ratio of 5-fluorouracil IC50 to compound IC50 for human HL60 cells; type: functional
PC-3 [4] = experiment: Potency index, ratio of camptothecin IC50 to compound IC50 for human PC3 cells; type: functional
PC-3 [5] = experiment: Potency index, ratio of 5-fluorouracil IC50 to compound IC50 for human PC3 cells; type: functional

| SMILES | IC50 (HL-60 [1]) | IC50 (PC-3 [2]) | Ratio IC50 (HL-60 [3]) | Ratio IC50 (PC-3 [4]) | Ratio IC50 (PC-3 [5]) |
| --- | --- | --- | --- | --- | --- |
| COc1cc2c(c(O)c1OC)CC[N@@+](C)([O-])[C@H]2Cc1ccc(Oc2c3c(cc(OC)c2OC)-c2c(OC)c(OC)c(OC)c4c2[C@H](C3)N(C)CC4)cc1 | 4.57 µM | 18.7 µM | – | – | – |
| COc1cc2c(c3c1OCO3)CCN(C)[C@H]2Cc1ccc(Oc2c(OC)c(OC)cc3c2cc2c4c(c(OC)c(OC)c(OC)c43)CCN2C)cc1 | 1.77 µM | 3.29 µM | – | – | – |
| O=c1[nH]cc(F)c(=O)[nH]1 [FLUOROURACIL] | – | 22 µM | – | – | – |
| COc1cc2c(cc1OC)[C@H](Cc1ccc(Oc3c4c(cc(OC)c3OC)-c3c(OC)c(OC)c(OC)c5c3[C@H](C4)N(C)CC5)cc1)N(C)CC2 [THALIFABERINE] | 1.58 µM | 7.27 µM | – | – | – |
| COc1cc2c(c(OC)c1OC)CCN(C)[C@H]2Cc1ccc(Oc2c(OC)c(OC)cc3c2cc2c4c(c(OC)c(OC)c(OC)c43)CCN2C)cc1 | 2.12 µM | 6.01 µM | – | – | – |
| COc1cc2c(c(O)c1OC)CCN(C)[C@H]2Cc1ccc(Oc2c3c(cc(OC)c2OC)-c2c(OC)c(OC)cc4c2[C@H](C3)N(C)CC4)cc1 | 2.1 µM | 5.85 µM | – | – | – |
| COc1cc2c(cc1OC)[C@H](Cc1ccc(Oc3c(OC)c(OC)cc4c3cc3c5c(c(OC)c(OC)c(OC)c54)CCN3C)cc1)N(C)CC2 | 2.41 µM | 2.56 µM | – | – | – |
| COc1cc2c(c(O)c1OC)CC[N@+](C)([O-])[C@H]2Cc1ccc(Oc2c3c(cc(OC)c2OC)-c2c(OC)c(OC)c(OC)c4c2[C@H](C3)N(C)CC4)cc1 | 2.86 µM | 12.7 µM | – | – | – |
| CC[C@@]1(O)C(=O)OCc2c1cc1n(c2=O)Cc2cc3ccccc3nc2-1 [CAMPTOTHECIN] | 0.92 µM | 6.96 µM | – | – | – |
| COc1cc2c(cc1OC)[C@H](Cc1ccc(Oc3c4c(cc(OC)c3OC)-c3c(OC)c(OC)cc5c3[C@H](C4)N(C)CC5)cc1)N(C)CC2 | 1.44 µM | 2.72 µM | – | – | – |
| COc1cc2c(cc1OC)-c1cc3c(Oc4cc5c(cc4OC)-c4c(OC)c(OC)c(OC)c6c4[C@H](C5)N(C)CC6)c(OC)c(OC)cc3c(=O)n1CC2 | 10.3 µM | 3.72 µM | – | – | – |
| COc1cc2c(cc1OC)C1=Cc3c(cc(OC)c(OC)c3Oc3cc4c(cc3OC)-c3c(OC)c(OC)c(OC)c5c3[C@H](C4)N(C)CC5)CN1CC2 | 1.77 µM | 11.6 µM | – | – | – |
| COc1cc2c(c(Oc3ccc(C[C@H]4c5cc(OC)c(OC)c(OC)c5CC[N@+]4(C)[O-])cc3)c1OC)C[C@H]1c3c(c(OC)c(OC)c(OC)c3-2)CCN1C | 4.21 µM | 8.35 µM | – | – | – |
| COc1cc2c(c(Oc3ccc(C[C@H]4c5cc(OC)c(OC)c(OC)c5CCN4C)cc3)c1OC)C[C@H]1c3c(c(OC)c(OC)c(OC)c3-2)CCN1C | 1.16 µM | 6.05 µM | – | – | – |
| COc1cc2c(cc1OC)[C@H](Cc1ccc(Oc3c(OC)c(OC)cc4c3cc3c5c(cc(OC)c(OC)c54)CCN3C)cc1)N(C)CC2 | 4.09 µM | 7.86 µM | – | – | – |
| COc1cc2c(c(O)c1OC)CCN(C)[C@H]2Cc1ccc(Oc2c(OC)c(OC)cc3c2cc2c4c(c(OC)c(OC)c(OC)c43)CCN2C)cc1 | 4.28 µM | 7.1 µM | – | – | – |
| COc1cc2c(c(Oc3ccc(C[C@H]4c5cc(OC)c(OC)c(OC)c5CC[N@@+]4(C)[O-])cc3)c1OC)C[C@H]1c3c(c(OC)c(OC)c(OC)c3-2)CCN1C | 5.05 µM | 13.4 µM | – | – | – |
| COc1cc2c(c(O)c1OC)CCN(C)[C@H]2Cc1ccc(Oc2c3c(cc(OC)c2OC)-c2c(OC)c(OC)c(OC)c4c2[C@H](C3)N(C)CC4)cc1 | 1.01 µM | 2.47 µM | 2 | 3 | 9 |
